The target of assay [1] is T1, 5-hydroxytryptamine receptor 1A (Rattus norvegicus, UniProt P19327).
T1 sequence (P19327 whole entry): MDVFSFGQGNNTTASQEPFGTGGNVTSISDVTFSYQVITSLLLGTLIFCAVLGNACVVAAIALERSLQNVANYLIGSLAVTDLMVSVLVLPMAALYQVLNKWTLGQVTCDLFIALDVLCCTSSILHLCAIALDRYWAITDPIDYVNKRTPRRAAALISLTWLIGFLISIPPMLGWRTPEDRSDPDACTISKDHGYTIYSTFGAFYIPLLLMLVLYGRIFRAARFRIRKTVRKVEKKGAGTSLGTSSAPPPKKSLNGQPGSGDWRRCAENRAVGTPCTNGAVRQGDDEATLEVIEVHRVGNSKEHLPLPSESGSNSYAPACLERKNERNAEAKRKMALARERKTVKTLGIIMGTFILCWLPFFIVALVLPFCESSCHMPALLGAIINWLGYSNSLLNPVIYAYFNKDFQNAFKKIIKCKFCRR
The assay is described as follows: Binding was determined on 5-hydroxytryptamine 1A receptor in rat hippocampal membranes. It is filed as cell membranes, Hippocampus. In short, it runs like this: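 Hippocampus from male Wistar Hannover rats, homogenized in 50 mM Tris pH 7.6, washed, and preincubated 10 min at 37 °C. Ki given as mean ± SEM.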

Assay [2] concerns the target T2, Adrenergic receptor alpha-1 (Rattus norvegicus, UniProt P15823+P23944+P43140).
T2 sequence (P15823 whole entry): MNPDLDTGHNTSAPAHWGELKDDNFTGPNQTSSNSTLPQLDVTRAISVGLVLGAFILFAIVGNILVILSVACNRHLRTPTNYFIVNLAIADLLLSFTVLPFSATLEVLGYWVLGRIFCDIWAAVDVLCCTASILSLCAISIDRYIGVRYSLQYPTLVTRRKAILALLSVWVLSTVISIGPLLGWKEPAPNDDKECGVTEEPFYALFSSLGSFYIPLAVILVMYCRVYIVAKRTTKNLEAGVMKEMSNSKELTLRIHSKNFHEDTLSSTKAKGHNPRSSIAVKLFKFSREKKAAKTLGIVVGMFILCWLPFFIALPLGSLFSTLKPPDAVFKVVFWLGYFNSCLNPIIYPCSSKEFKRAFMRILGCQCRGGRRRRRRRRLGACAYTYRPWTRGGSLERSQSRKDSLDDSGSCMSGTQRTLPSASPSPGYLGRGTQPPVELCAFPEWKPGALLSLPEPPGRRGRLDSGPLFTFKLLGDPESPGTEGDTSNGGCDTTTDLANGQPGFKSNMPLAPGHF
T2 sequence (P23944 whole entry): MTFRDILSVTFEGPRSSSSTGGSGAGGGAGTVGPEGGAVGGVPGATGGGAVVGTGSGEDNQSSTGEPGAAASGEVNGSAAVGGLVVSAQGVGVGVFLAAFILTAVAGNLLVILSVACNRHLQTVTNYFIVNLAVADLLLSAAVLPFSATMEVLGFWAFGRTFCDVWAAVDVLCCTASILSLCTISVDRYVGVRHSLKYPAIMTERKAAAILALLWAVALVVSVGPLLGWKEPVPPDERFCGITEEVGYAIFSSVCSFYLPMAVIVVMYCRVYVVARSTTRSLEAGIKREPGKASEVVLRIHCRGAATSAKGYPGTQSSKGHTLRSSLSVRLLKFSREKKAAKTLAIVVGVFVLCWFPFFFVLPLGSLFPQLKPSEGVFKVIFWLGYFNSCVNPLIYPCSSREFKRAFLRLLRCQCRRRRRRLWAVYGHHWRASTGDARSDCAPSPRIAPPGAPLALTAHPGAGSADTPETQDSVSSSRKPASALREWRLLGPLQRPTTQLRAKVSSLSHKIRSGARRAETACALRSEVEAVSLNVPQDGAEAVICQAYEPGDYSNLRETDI
T2 sequence (P43140 whole entry): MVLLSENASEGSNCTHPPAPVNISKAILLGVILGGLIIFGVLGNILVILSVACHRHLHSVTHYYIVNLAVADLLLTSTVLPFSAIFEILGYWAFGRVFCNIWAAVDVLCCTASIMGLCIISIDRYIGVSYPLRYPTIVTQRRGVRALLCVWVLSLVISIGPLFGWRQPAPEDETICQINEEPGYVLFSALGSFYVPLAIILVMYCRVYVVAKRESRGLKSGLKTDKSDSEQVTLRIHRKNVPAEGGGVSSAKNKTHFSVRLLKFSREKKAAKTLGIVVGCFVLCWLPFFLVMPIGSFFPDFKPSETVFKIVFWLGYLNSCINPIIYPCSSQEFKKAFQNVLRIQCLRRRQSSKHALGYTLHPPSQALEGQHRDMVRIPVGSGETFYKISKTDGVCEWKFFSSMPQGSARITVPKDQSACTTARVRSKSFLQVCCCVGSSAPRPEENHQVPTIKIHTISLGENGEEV
The assay is described as follows: Binding affinity towards alpha-1 adrenergic receptor in rat cortical membranes. Type of assay: cell membranes.

The target of another assay is D(2) dopamine receptor (Rattus norvegicus, UniProt P61169). As to the kind of experiment: Binding affinity towards dopamine receptor D2 in rat striatal membranes. It is filed as cell membranes, Striatum, Membrane.
Sequence of D(2) dopamine receptor (P61169 whole entry): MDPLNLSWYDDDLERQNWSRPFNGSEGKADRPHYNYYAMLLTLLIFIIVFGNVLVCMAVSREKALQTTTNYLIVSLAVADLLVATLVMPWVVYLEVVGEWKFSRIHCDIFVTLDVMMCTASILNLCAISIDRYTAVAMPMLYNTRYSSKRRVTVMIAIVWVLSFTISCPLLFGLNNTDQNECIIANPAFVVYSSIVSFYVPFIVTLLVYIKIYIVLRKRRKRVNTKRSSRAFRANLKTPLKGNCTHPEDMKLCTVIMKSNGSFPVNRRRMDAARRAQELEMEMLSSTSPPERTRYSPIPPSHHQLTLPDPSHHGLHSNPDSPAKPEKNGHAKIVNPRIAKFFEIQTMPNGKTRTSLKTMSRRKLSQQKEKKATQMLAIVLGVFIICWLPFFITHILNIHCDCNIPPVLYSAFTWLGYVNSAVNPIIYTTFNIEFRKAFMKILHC
Assay [3] has as its target T3, 5-hydroxytryptamine receptor 1A (Homo sapiens) (UniProt P08908).
T3 sequence (whole entry): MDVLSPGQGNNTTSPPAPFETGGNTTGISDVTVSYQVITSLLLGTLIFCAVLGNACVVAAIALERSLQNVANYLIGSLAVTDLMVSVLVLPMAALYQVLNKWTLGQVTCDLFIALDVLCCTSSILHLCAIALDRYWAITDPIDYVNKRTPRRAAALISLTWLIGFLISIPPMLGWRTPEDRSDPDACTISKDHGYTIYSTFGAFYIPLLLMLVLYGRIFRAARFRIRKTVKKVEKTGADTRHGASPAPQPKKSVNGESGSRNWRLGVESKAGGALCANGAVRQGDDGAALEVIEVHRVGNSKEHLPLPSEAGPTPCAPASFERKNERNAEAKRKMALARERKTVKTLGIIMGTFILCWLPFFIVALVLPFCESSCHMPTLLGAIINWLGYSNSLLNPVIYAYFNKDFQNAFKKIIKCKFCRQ
As to the kind of experiment: Maximal stimulation was expressed as percentage of the maximal 5-HT response in the [35S]GTP-gamma-S, binding assay on 5-hydroxytryptamine 1A receptor. It is filed as functional. In short, it runs like this:
(§1)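 Membranes of HeLa cells expressing human 5-HT1A, in 20 mM HEPES, 3 mM MgCl2, 120 mM NaCl pH 7.4. Preincubated 20 min at 30 °C with 30 µM GDP and drug (0.1 nM–100 µM) or 5-HT as reference curve. [35S]GTPγS (200–250 pM) then added for 30 min at 30 °C. Nonspecific binding with 10 µM GTPγS. Curves fitted by ALLFIT to give Emax and pD2 (−log EC50).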
Background: GTPγS is a poorly hydrolysed GTP analogue; its binding reports G protein activation.

The target of assay [4] is T3, 5-hydroxytryptamine receptor 1A (Homo sapiens). As to the kind of experiment: Potency (pD2) for the stimulation of [35S]GTP-gamma-S, binding on 5-hydroxytryptamine 1A receptor. Type of assay: functional. In short, it runs like this:
as §1

The nature of assay [5]: Selectivity expressed as a ratio of affinity against Alpha 1A-Adrenoceptor to that of 5-HT1A receptor.
The nature of assay [6]: Selectivity expressed as a ratio of affinity against Alpha 1b-Adrenoceptor to that of 5-HT1A receptor.
Assay [7] is described as follows: Selectivity expressed as a ratio of affinity against Alpha 1d-Adrenoceptor to that of 5-HT1A receptor.
Assay [8] deals with T4, 5-hydroxytryptamine receptor 1A (Rattus norvegicus) (UniProt P19327).
T4 sequence (whole entry): T1 sequence (P19327 whole entry)
The assay is described as follows: Agonistic activity (induction of forepaw treading in rats)on postsynaptic 5-hydroxytryptamine 1A receptor while iv administration. It is filed as functional, organism-based. A digest of the protocol: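 Male Sprague Dawley rats (175–200 g), iv injection; vehicle DMF 20% v/v plus Tween 80 10% v/v in water, or water for the reference agonist. Rats placed singly 10–15 min beforehand, 4–8 per dose. A blind observer scored fore-paw treading in 30 s sessions every 3 min from 3 to 15 min.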

Data on 26 compounds can be found in ChEMBL document CHEMBL1134307, “trans-4-[4-(Methoxyphenyl)cyclohexyl]-1-arylpiperazines: a new class of potent and selective 5-HT(1A) receptor ligands as conformationally constrained analogues of 4-[3-(5-methoxy-1,2,3,4-tetrahydronaphthalen-1-yl)propyl]-1-arylpiperazines” (J Med Chem, 2001).

As to `COc1cccc(C2CCC(N3CCN(c4ccccc4)CC3)CC2)c1` (stereo in doubt; trans), the inhibition constant (Ki) – broadly, a measure of affinity in units of concentration, obtained from inhibition or displacement – in [1] was found to be 0.026 nM; in [2], 730 nM; at D(2) dopamine receptor it was 910 nM.
In the same order, the values of `COc1cccc2c1CCC/C2=C\CCNCCOc1ccccn1` are 0.71 nM, more than 850 nM and more than 850 nM.
For the compound `COc1cccc(C2CCC(NCCOc3ccccn3)CC2)c1` (cis isomer), the Ki came out at 373 nM in assay [1] and 783 nM on D(2) dopamine receptor.
Take `COc1cccc(C2=CCC(N3CCN(c4cccc5ccccc45)CC3)CC2)c1` (stereo unspecified): the values for the inhibition constant Ki (in [1]; in assay [2]; at D(2) dopamine receptor) were 15 nM, 986 nM and 327 nM, respectively.
As for `COc1cccc(C2CCC(N3CCN(c4ccccc4)CC3)CC2)c1` (stereo in doubt; cis), the results for the Ki (in assay [1]; in assay [2]; at D(2) dopamine receptor) were 183 nM, 2250 nM and 2380 nM, respectively.
For the compound `COc1cccc(CCCCN2CCN(c3ccccn3)CC2)c1`, the figures for the Ki (in assay [1]; in assay [2]; on D(2) dopamine receptor) were 23 nM, 467 nM and 750 nM, respectively.
In the same order, the values of `COc1ccccc1C1CCC(N2CCN(c3ccccn3)CC2)CC1` (stereo in doubt; trans) are 0.2 nM, 303 nM and 243 nM.
In the same order, the values of `COc1cccc(CCCCNCCOc2ccccn2)c1` are 39 nM, 733 nM and more than 850 nM.
`COc1cccc(C2CCC(N3CCN(c4ccccc4OC)CC3)CC2)c1` (stereo in doubt; trans): the Emax (usually the maximal effect, on the per cent scale that the assay sets) in assay [3] was 26.5%. This compound also had a pD2 in [4] of 9.91. Besides, the Selectivity in [5] is 24; in [6], 206; in assay [7], 21.
Consider `COc1cccc(C2=CCC(N3CCN(c4ccccc4OC)CC3)CC2)c1` (stereo unspecified), for which the inhibition constant (Ki) in assay [1] turned out to be 7.1 nM; in assay [2] it was 408 nM; on D(2) dopamine receptor it was 2930 nM.
For `COc1cccc(C2=CCC(N3CCN(c4ccccn4)CC3)CC2)c1` (stereo unspecified), the Ki in assay [1] was 536 nM; in assay [2] it was 512 nM; at D(2) dopamine receptor, 1220 nM.
As for `COc1cccc(C2=CCC(N3CCN(c4ccccc4)CC3)CC2)c1` (stereo unspecified), the Ki in assay [2] came to 5160 nM; on D(2) dopamine receptor, 2190 nM.
As to `COc1ccc(C2CCC(N3CCN(c4ccccn4)CC3)CC2)cc1` (stereo in doubt), the inhibitory constant (Ki) turned out to be 94 nM in assay [1], 786 nM in assay [2] and 787 nM at D(2) dopamine receptor.
In the same order, the values of `COc1cccc(C2CCC(N3CCN(c4ccccn4)CC3)CC2)c1` (cis isomer) are 815 nM, 783 nM and more than 850 nM.
In the case of `COc1cccc(C2CCC(N3CCN(c4ccccc4OC)CC3)CC2)c1` (stereo in doubt; cis), the Ki in [1] stood at 79.6 nM; in assay [2] it was 1050 nM; at D(2) dopamine receptor, 668 nM.
Taken in the same sequence, the figures for `COc1ccc(C2CCC(N3CCN(c4ccccn4)CC3)CC2)cc1` (trans isomer) were 0.046 nM, 847 nM and 792 nM.
Taken in the same sequence, the figures for `COc1ccc2c(c1)CCC(CNCCOc1ccccn1)C2` (stereo unspecified) were 59 nM, more than 850 nM and more than 850 nM.
`COc1cccc(C2CCC(NCCOc3ccccn3)CC2)c1` (stereo in doubt) showed an Emax in assay [3] of 82%. Besides, the pD2 in [4] is 7.46. The Selectivity worked out at 53 in assay [5], 88 in [6] and 37 in [7].
Consider `COc1ccc2c(c1)CC(CCN1CCN(c3ccccn3)CC1)CC2` (stereo unspecified), for which the inhibitory constant (Ki) in [1] is 0.16 nM; in [2], 117 nM; at D(2) dopamine receptor, 1730 nM.
In the same order, the values of `COc1ccccc1C1CCC(N2CCN(c3ccccn3)CC2)CC1` (stereo in doubt; cis) are 480 nM, 712 nM and 2120 nM.
For `COc1ccc2c(c1)CCC(CN1CCN(c3ccccn3)CC1)C2` (stereo unspecified), the Ki in assay [1] was 676 nM; in assay [2] it was 585 nM; on D(2) dopamine receptor it was more than 850 nM.
Taken in the same sequence, the figures for `COc1cccc(C2CCC(N3CCN(c4cccc5ccccc45)CC3)CC2)c1` (stereo in doubt) were 74 nM, 5540 nM and 1310 nM.
Take `COc1cccc(C2CCC(N3CCN(c4ccccn4)CC3)CC2)c1` (trans isomer): the maximum response (Emax) in assay [3] amounted to 95.9%. Moreover, the 50% effect level in [8] (ED50) was put at a dose of 0.721 µg/kg. The pD2 in assay [4] was 9.28. Moreover, the Selectivity worked out at 165 in [5], 265 in assay [6] and 590 in assay [7].
Consider `COc1cccc2c1CCC/C2=C\CCN1CCN(c2ccccn2)CC1`, for which the Ki in assay [1] was found to be 0.31 nM; in assay [2] it was 60 nM; at D(2) dopamine receptor it was 125 nM.
For `CCCN(CCC)C1CCc2cccc(O)c2C1` (stereo unspecified), the maximum response (Emax) in assay [3] stood at 100%.
On to `COc1cccc(C2CCC(N3CCN(c4cccc5ccccc45)CC3)CC2)c1` (trans isomer), for which the Ki was 0.22 nM in assay [1], 470 nM in [2] and 70 nM on D(2) dopamine receptor.
